# Results reported in ChEMBL document CHEMBL1122956, “Artificial siderophores. 1. Synthesis and microbial iron transport capabilities” (1985).
# Assays:
# [1] = test system: Escherichia coli; assay: Ability to support the growth of Escherichia coli strain BN3300 from […] was determined in growth response assay; assay type: functional
# How it was run: (§1)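 Disc growth-promotion assay on Escherichia coli K12 strains. Each strain was seeded in a soft nutrient agar overlay on nutrient agar plates. The overlay contained 0.1 mM deferriferrichrome A to make the plates iron deficient. Filter paper discs were each loaded with 10 μL of a 50–500 μM aqueous siderophore solution, with hydroxamate content checked by the ferric perchlorate reagent at 480 nm. Plates were incubated at 37 °C, and the diameter of the growth zone was scored at 12 and 24 h.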
# [2] = test system: Escherichia coli; assay: Ability to support the growth of Escherichia coli strain RW 193 from 130 uM stock solution was determined in growth response assay; No growth around disc; assay type: functional, organism-based; how it was run: as §1
# [3] = test system: Escherichia coli; assay: Ability to support the growth of Escherichia coli strain BNV3040 from 130 uM stock solution was determined in growth response assay; No growth around disc; assay type: functional, organism-based; how it was run: as §1
# [4] = test system: Escherichia coli; assay: Ability to support the growth of Escherichia coli strain BN3300 from 130 uM stock solution was determined in growth response assay; No growth around disc; assay type: functional, organism-based; how it was run: as §1
# [5] = test system: Escherichia coli; assay: Ability to support the growth of Escherichia coli strain RWB7 from 130 uM stock solution was determined in growth response assay; No growth around disc; assay type: functional, organism-based; how it was run: as §1
# [6] = test system: Escherichia coli; assay: Ability to support the growth of Escherichia coli strain RWV193 from 130 uM stock solution was determined in growth response assay; No growth around disc; assay type: functional, organism-based; how it was run: as §1
# [7] = test system: Escherichia coli; assay: Ability to support the growth of Escherichia coli strain AN193 from 130 uM stock solution was determined in growth response assay; No growth around disc; assay type: functional, organism-based; how it was run: as §1
# [8] = test system: Escherichia coli; assay: Ability to support the growth of Escherichia coli strain RWV193 from 100 uM stock solution was determined in growth response assay; assay type: functional; how it was run: as §1
# [9] = test system: Escherichia coli; assay: Ability to support the growth of Escherichia coli strain AN193 from 100 uM stock solution was determined in growth response assay; No growth around disc; assay type: functional, organism-based; how it was run: as §1
# [10] = test system: Escherichia coli; assay: Ability to support the growth of Escherichia coli strain BN3300 from 100 uM stock solution was determined in growth response assay; No growth around disc; assay type: functional, organism-based; how it was run: as §1
# [11] = test system: Escherichia coli; assay: Ability to support the growth of Escherichia coli strain RWB7 from 100 uM stock solution was determined in growth response assay; No growth around disc; assay type: functional, organism-based; how it was run: as §1
# [12] = test system: Escherichia coli; assay: Ability to support the growth of Escherichia coli strain BNV3040 from 134 uM stock solution was determined in growth response assay; assay type: functional; how it was run: as §1
# [13] = test system: Escherichia coli; assay: Ability to support the growth of Escherichia coli strain RW 193 from 134 uM stock solution was determined in growth response assay; assay type: functional; how it was run: as §1
# [14] = test system: Escherichia coli; assay: Ability to support the growth of Escherichia coli strain BN3300 from 134 uM stock solution was determined in growth response assay; No growth around disc; assay type: functional, organism-based; how it was run: as §1
# [15] = test system: Escherichia coli; assay: Ability to support the growth of Escherichia coli strain RWB7 from 134 uM stock solution was determined in growth response assay; No growth around disc; assay type: functional, organism-based; how it was run: as §1
# [16] = test system: Escherichia coli; assay: Ability to support the growth of Escherichia coli strain AN193 from 134 uM stock solution was determined in growth response assay; No growth around disc; assay type: functional, organism-based; how it was run: as §1
# [17] = test system: Escherichia coli; assay: Ability to support the growth of Escherichia coli strain BNV3040 from 50 uM stock solution was determined in growth response assay; assay type: functional; how it was run: as §1
# [18] = test system: Escherichia coli; assay: Ability to support the growth of Escherichia coli strain BN3300 from 50 uM stock solution was determined in growth response assay; No growth around disc; assay type: functional, organism-based; how it was run: as §1
# [19] = test system: Escherichia coli; assay: Ability to support the growth of Escherichia coli strain RW 193 from 50 uM stock solution was determined in growth response assay; assay type: functional; how it was run: as §1
# [20] = test system: Escherichia coli; assay: Ability to support the growth of Escherichia coli strain RWB7 from 50 uM stock solution was determined in growth response assay; No growth around disc; assay type: functional, organism-based; how it was run: as §1
# [21] = test system: Escherichia coli; assay: Ability to support the growth of Escherichia coli strain AN193 from 50 uM stock solution was determined in growth response assay; assay type: functional; how it was run: as §1
# [22] = test system: Escherichia coli; assay: Ability to support the growth of Escherichia coli strain RWV193 from 50 uM stock solution was determined in growth response assay; assay type: functional; how it was run: as §1
# [23] = test system: Escherichia coli; assay: Ability to support the growth of Escherichia coli strain BNV3040 from 50&500 uM stock solution was determined in growth response assay; assay type: functional; how it was run: as §1
# [24] = test system: Escherichia coli; assay: Ability to support the growth of Escherichia coli strain RW 193 from 50&500 uM stock solution was determined in growth response assay; assay type: functional; how it was run: as §1
# [25] = test system: Escherichia coli; assay: Ability to support the growth of Escherichia coli strain BN3300 from 50&500 uM stock solution was determined in growth response assay; No growth around disc; assay type: functional, organism-based; how it was run: as §1
# [26] = test system: Escherichia coli; assay: Ability to support the growth of Escherichia coli strain RWB7 from 50&500 uM stock solution was determined in growth response assay; No growth around disc; assay type: functional, organism-based; how it was run: as §1
# [27] = test system: Escherichia coli; assay: Ability to support the growth of Escherichia coli strain AN193 from 50&500 uM stock solution was determined in growth response assay; No growth around disc; assay type: functional, organism-based; how it was run: as §1
# [28] = test system: Escherichia coli; assay: Ability to support the growth of Escherichia coli strain BNV3040 from 200 uM stock solution was determined in growth response assay; assay type: functional; how it was run: as §1
# [29] = test system: Escherichia coli; assay: Ability to support the growth of Escherichia coli strain BN3300 from 200 uM stock solution was determined in growth response assay; No growth around disc; assay type: functional, organism-based; how it was run: as §1
# [30] = test system: Escherichia coli; assay: Ability to support the growth of Escherichia coli strain RWB7 from 200 uM stock solution was determined in growth response assay; No growth around disc; assay type: functional, organism-based; how it was run: as §1
# [31] = test system: Escherichia coli; assay: Ability to support the growth of Escherichia coli strain RWV193 from 200 uM stock solution was determined in growth response assay; assay type: functional; how it was run: as §1
# [32] = test system: Escherichia coli; assay: Ability to support the growth of Escherichia coli strain AN193 from 50 uM stock solution was determined in growth response assay; No growth around disc; assay type: functional, organism-based; how it was run: as §1
# [33] = test system: Escherichia coli; assay: Ability to support the growth of Escherichia coli strain BNV3040 from 380 uM stock solution was determined in growth response assay; No growth around disc; assay type: functional, organism-based; how it was run: as §1
# [34] = test system: Escherichia coli; assay: Ability to support the growth of Escherichia coli strain RW 193 from 380 uM stock solution was determined in growth response assay; No growth around disc; assay type: functional, organism-based; how it was run: as §1
# [35] = test system: Escherichia coli; assay: Ability to support the growth of Escherichia coli strain BN3300 from uM stock solution was determined in growth response assay; No growth around disc; assay type: functional, organism-based; how it was run: as §1
# [36] = test system: Escherichia coli; assay: Ability to support the growth of Escherichia coli strain RWB7 from 380 uM stock solution was determined in growth response assay; No growth around disc; assay type: functional, organism-based; how it was run: as §1
# [37] = test system: Escherichia coli; assay: Ability to support the growth of Escherichia coli strain AN193 from 380 uM stock solution was determined in growth response assay; No growth around disc; assay type: functional, organism-based; how it was run: as §1
# [38] = test system: Escherichia coli; assay: Ability to support the growth of Escherichia coli strain RWV193 from 380 uM stock solution was determined in growth response assay; No growth around disc; assay type: functional, organism-based; how it was run: as §1
compound,measurement,setting,value
O=C(N[C@H]1COC(=O)[C@@H](NC(=O)c2cccc(O)c2O)COC(=O)[C@@H](NC(=O)c2cccc(O)c2O)COC1=O)c1cccc(O)c1O [ENTEROBACTIN],growth zone diameter,[1],25 mm
CC(=O)N(O)CCCCCNC(=O)c1cc(C(=O)NCCCCCN(O)C(C)=O)cc(C(=O)NCCCCCN(O)C(C)=O)c1,Inhibitory diameter,[2],Not toxic
same,Inhibitory diameter,[3],Not toxic
same,Inhibitory diameter,[4],Not toxic
same,Inhibitory diameter,[5],Not toxic
same,Inhibitory diameter,[6],Not toxic
same,Inhibitory diameter,[7],Not toxic
CC(=O)N(O)CCCNC(=O)c1cccc(C(=O)NCCCN(O)C(C)=O)n1,Inhibitory diameter,[8],25 mm
same,Inhibitory diameter,[9],Not toxic
same,Inhibitory diameter,[10],Not toxic
same,Inhibitory diameter,[11],Not toxic
CC(=O)N(O)CCCNC(=O)CN(CC(=O)NCCCN(O)C(C)=O)CC(=O)NCCCN(O)C(C)=O,Inhibitory diameter,[12],25 mm
same,growth zone diameter,[13],25 mm
same,Inhibitory diameter,[14],Not toxic
same,Inhibitory diameter,[15],Not toxic
same,Inhibitory diameter,[16],Not toxic
CC(=O)N(O)CCCC1NC(=O)C(CCCN(O)C(C)=O)NC1=O (centres undefined),growth zone diameter,[17],25 mm
same,Inhibitory diameter,[18],Not toxic
same,Inhibitory diameter,[19],25 mm
same,Inhibitory diameter,[20],Not toxic
same,growth zone diameter,[21],25 mm
same,growth zone diameter,[22],25 mm
CC(=O)N(O)CCCCCNC(=O)c1cccc(C(=O)NCCCCCN(O)C(C)=O)n1,Inhibitory diameter,[8],25 mm
same,Inhibitory diameter,[9],Not toxic
same,Inhibitory diameter,[10],Not toxic
same,Inhibitory diameter,[11],Not toxic
CN(O)C(=O)CCCCCNC(=O)CC(CC(=O)NCCCCCC(=O)N(C)O)C(=O)NCCCCCC(=O)N(C)O,Inhibitory diameter,[23],25 mm
same,growth zone diameter,[24],25 mm
same,Inhibitory diameter,[25],Not toxic
same,Inhibitory diameter,[26],Not toxic
same,Inhibitory diameter,[27],Not toxic
CC(=O)N(O)CCCNC(=O)CC(O)(CC(=O)NCCCN(O)C(C)=O)C(=O)O [SCHIZOKINEN],growth zone diameter,[28],25 mm
same,Inhibitory diameter,[29],Not toxic
same,Inhibitory diameter,[30],Not toxic
same,growth zone diameter,[31],25 mm
CC(=O)N(O)CCCCCNC(=O)CC(O)(CC(=O)NCCCCCN(O)C(C)=O)C(=O)O [ARTHROBACTIN],growth zone diameter,[17],< 10 mm
same,Inhibitory diameter,[18],Not toxic
same,Inhibitory diameter,[19],< 10 mm
same,Inhibitory diameter,[20],Not toxic
same,growth zone diameter,[21],< 10 mm
same,growth zone diameter,[22],< 10 mm
CC(=O)N(O)CCCNC(=O)CC(CC(=O)NCCCN(O)C(C)=O)C(=O)NCCCN(O)C(C)=O,Inhibitory diameter,[8],25 mm
same,Inhibitory diameter,[9],Not toxic
same,Inhibitory diameter,[10],Not toxic
same,Inhibitory diameter,[11],Not toxic
FERRICHROME,Inhibitory diameter,[18],Not toxic
same,Inhibitory diameter,[20],Not toxic
same,Inhibitory diameter,[32],Not toxic
CC(=O)N(O)CCCNC(=O)c1cc(C(=O)NCCCN(O)C(C)=O)cc(C(=O)NCCCN(O)C(C)=O)c1,Inhibitory diameter,[33],Not toxic
same,Inhibitory diameter,[34],Not toxic
same,Inhibitory diameter,[35],Not toxic
same,Inhibitory diameter,[36],Not toxic
same,Inhibitory diameter,[37],Not toxic
same,Inhibitory diameter,[38],Not toxic
